In test [1] the target is T1, Mu-type opioid receptor (Rattus norvegicus, UniProt P33535). The test can be described thus: Displacement of [3H]DAMGO from mu opioid receptor in rat brain membranes. The format is cell membranes.
Test [2] addresses Delta-type opioid receptor (Rattus norvegicus, UniProt P33533). The test can be described thus: Displacement of [3H]naltrindole from delta opioid receptor in rat brain membranes. The format is cell membranes.
A short description of test [3]: Selectivity for mu opioid receptor over delta opioid receptor in rat brain membranes. The format is cell membranes.
The target of test [4] is Delta-type opioid receptor (Homo sapiens, UniProt P41143). In words: Antagonist activity at delta opioid receptor expressed in CHO cells assessed as release of intracellular calcium ions by aequorin luminescence-based calcium assay. The format is functional, cell-based.
The subject of test [5] is Mus musculus. The test can be described thus: Antinociceptive activity in mouse assessed as paw licking latency at 10 ug, icv in presence of endomorphin-2 by hot plate test. The format is functional. An outline of the steps:
(§1)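 Mouse hot plate test with intracerebroventricular co-injection of endomorphin-2 (3 ug/animal) plus antagonist: naloxone at 5 ug/animal, or analog at 10 ug/animal. Rearing, paw-licking and jumping latencies were measured against saline controls and converted to %MPE = (t1 − t0)/(t2 − t0) × 100, with a 240 s cutoff.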

The subject of test [6] is Mus musculus. The test can be described thus: Antinociceptive activity in mouse assessed as rearing latency at 10 ug, icv in presence of endomorphin-2 by hot plate test. It counts as functional. In short, it runs like this: as §1
Test [7] has as its system Mus musculus. In words: Antinociceptive activity in mouse assessed as jumping latency at 10 ug, icv in presence of endomorphin-2 by hot plate test. It counts as functional. An outline of the steps: as §1
Test [8] concerns the target T1, Mu-type opioid receptor. In words: Displacement of [3H]naloxone from mu opioid receptor in rat brain membranes. The format is cell membranes.
Test [9] relates to Mus musculus. In words: Antinociceptive activity in mouse assessed as paw licking latency at 10 ug, icv by hot plate test. The format is functional. In short, it runs like this: (§2)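 Mice, single intracerebroventricular peptide injection; hot plate latencies recorded for rearing, paw licking and jumping. Control latencies (t0) taken after saline, test latencies (t1) after peptide. Expressed as %MPE = (t1 − t0)/(t2 − t0) × 100, with a cutoff time (t2) of 240 s.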

Test [10] concerns Mus musculus. In words: Antinociceptive activity in mouse assessed as rearing latency at 10 ug, icv by hot plate test. The format is functional. An outline of the steps: as §2
For test [11], the system named is Mus musculus. The test can be described thus: Antinociceptive activity in mouse assessed as jumping latency at 10 ug, icv by hot plate test. It counts as functional. In short, it runs like this: as §2
For test [12], the system named is Mus musculus. The test can be described thus: Antinociceptive activity in mouse assessed as jumping latency at 5 ug, icv in presence of endomorphin-2 by hot plate test. The format is functional. An outline of the steps: as §1
In test [13] the test system is Mus musculus. In words: Antinociceptive activity in mouse assessed as paw licking latency at 5 ug, icv in presence of endomorphin-2 by hot plate test. The format is functional. An outline of the steps:
as §1

For test [14], the system named is Mus musculus. The test can be described thus: Antinociceptive activity in mouse assessed as rearing latency at 5 ug, icv in presence of endomorphin-2 by hot plate test. The format is functional. An outline of the steps:
as §1

Peptide text beside a SMILES is read from it. Some results are limits rather than exact numbers.

T1 sequence (P33535 whole entry): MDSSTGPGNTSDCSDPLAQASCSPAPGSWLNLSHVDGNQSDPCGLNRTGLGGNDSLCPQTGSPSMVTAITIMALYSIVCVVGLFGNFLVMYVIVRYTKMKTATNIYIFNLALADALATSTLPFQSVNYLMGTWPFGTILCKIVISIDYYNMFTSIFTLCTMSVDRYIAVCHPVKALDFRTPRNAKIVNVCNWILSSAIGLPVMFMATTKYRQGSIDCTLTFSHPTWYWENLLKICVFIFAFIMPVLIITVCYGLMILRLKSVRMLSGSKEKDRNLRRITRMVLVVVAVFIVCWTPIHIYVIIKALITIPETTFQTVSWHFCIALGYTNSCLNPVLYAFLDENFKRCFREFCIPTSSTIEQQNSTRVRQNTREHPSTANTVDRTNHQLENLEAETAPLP
Chain of Delta-type opioid receptor (Homo sapiens, UniProt P41143) (P41143 whole entry): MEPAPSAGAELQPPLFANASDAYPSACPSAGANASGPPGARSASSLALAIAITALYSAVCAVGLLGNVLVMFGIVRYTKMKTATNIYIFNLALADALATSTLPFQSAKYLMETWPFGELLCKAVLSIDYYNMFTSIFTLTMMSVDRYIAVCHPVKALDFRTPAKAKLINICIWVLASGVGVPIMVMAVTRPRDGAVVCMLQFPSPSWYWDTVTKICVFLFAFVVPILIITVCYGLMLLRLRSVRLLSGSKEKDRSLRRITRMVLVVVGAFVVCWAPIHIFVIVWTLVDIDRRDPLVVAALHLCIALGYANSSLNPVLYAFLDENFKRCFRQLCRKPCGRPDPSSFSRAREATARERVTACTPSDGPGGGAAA
Chain of Delta-type opioid receptor (Rattus norvegicus, UniProt P33533) (P33533 whole entry): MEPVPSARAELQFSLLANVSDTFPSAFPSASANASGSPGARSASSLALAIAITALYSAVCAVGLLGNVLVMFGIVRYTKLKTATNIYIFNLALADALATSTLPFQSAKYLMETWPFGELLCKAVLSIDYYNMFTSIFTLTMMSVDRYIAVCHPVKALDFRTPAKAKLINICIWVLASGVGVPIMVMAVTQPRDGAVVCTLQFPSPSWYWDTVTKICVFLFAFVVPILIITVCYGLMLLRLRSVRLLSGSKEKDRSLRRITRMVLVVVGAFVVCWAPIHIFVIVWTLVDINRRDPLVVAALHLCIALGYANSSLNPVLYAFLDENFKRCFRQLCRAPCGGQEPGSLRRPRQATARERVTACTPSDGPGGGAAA

Consider `CN(CC(=O)N[C@@H](Cc1ccccc1)C(=O)N[C@H](Cc1ccc2ccccc2c1)C(N)=O)C(=O)[C@@H](N)Cc1ccc(O)cc1`, for which the IC50 at Mu-type opioid receptor [1] was 1560 nM; in [2] it was above 10000 nM; in test [3], above 6.41 nM. Moreover, the EC50 in test [4] is above 1000 nM.
For `NC(=O)[C@@H](Cc1ccc2ccccc2c1)NC(=O)[C@H](Cc1ccccc1)NC(=O)[C@@H]1CCCN1C(=O)[C@@H](N)Cc1ccc(O)cc1` (HELM PEPTIDE1{Y.P.F.[O=C([C@@H](Cc1ccc2ccccc2c1)N[*:1])[*:2]].[am]}$$$$V2.0), the values for the MPE in the test with Mus musculus [5], with Mus musculus [6] and in the test with Mus musculus [7] were 2.94%, 5.26% and 17.9%, respectively. The IC50 at Mu-type opioid receptor [8] amounted to 19.5 nM.
`Cc1cc(O)cc(C)c1C[C@H](N)C(=O)N1CCC[C@H]1C(=O)N[C@@H](Cc1ccccc1)C(=O)N[C@H](Cc1ccc2ccccc2c1)C(N)=O` (HELM PEPTIDE1{[Cc1cc(O)cc(C)c1C[C@H](N)C(=O)[*:2]].P.F.[O=C([C@@H](Cc1ccc2ccccc2c1)N[*:1])[*:2]].[am]}$$$$V2.0): the MPE with Mus musculus [5] worked out at 0.26%; in the test with Mus musculus [6], 0.13%; with Mus musculus [7], 2.26%; in the test with Mus musculus [9] it was 0.09%; in the test on Mus musculus [10], 0.18%. In addition, the IC50 on Mu-type opioid receptor [1] amounted to 1.52 nM; in [3], 5.09 nM.
Turning to `Cc1cc(O)cc(C)c1C[C@H](N)C(=O)N(C)CC(=O)N[C@@H](Cc1ccccc1)C(=O)N[C@H](Cc1ccc2ccccc2c1)C(N)=O` (HELM PEPTIDE1{[Cc1cc(O)cc(C)c1C[C@H](N)C(=O)[*:2]].[Sar].F.[O=C([C@@H](Cc1ccc2ccccc2c1)N[*:1])[*:2]].[am]}$$$$V2.0), the MPE came out at 1.89% in the test with Mus musculus [5]; 3.63% in the test on Mus musculus [6]; 11.5% in the test with Mus musculus [7]; 0.04% with Mus musculus [9]; 0.09% in the test on Mus musculus [10]; 1.42% in the test with Mus musculus [11]. Further, the IC50 was 0.01 nM on Mu-type opioid receptor [1], above 10000 nM in test [2] and above 10000 nM in test [3]. Further, the EC50 in test [4] was above 1000 nM.
`C=CCN1CC[C@]23c4c5ccc(O)c4O[C@H]2C(=O)CC[C@@]3(O)[C@H]1C5` [NALOXONE]: the MPE in the test on Mus musculus [12] is given as 2.19%; in the test on Mus musculus [13] it was 0.34%; in the test with Mus musculus [14], 0.22%.

The record behind these values is ChEMBL document CHEMBL1141475 (Bioorg Med Chem Lett, 2008).
